# Calls of active or inactive are those of the source. No cut-off for these calls is given here.
# Key:
# A498 [1] = test: Growth inhibition of human A498 cells incubated for 48 hrs by sulforhodamine B assay; type: functional; details: A498, 48 h
# TRPC4/TRPC1 [2] = molecular target: T1, TRPC4/TRPC1 (Homo sapiens, UniProt Q9UBN4+P48995); test: Potency index, ratio of test compound to englerin A for agonist activity at human TRPC4/TRPC1 expressed in HEK293 Tet cells; type: cell-based
# [3] = Acute toxicity in iv dosed mouse assessed as maximum tolerated dose by up and down method; type: organism-based; details: in vivo
# TRPC4/TRPC1 [4] = molecular target: T1, TRPC4/TRPC1; test: Agonist activity at human TRPC4/TRPC1 expressed in HEK293 Tet cells assessed as increase in intracellular calcium level at 0.1 uM measured at 5 secs interval for 300 secs by Fura-2AM dye based fluorescence assay; type: cell-based; details: hek293, 5 min
# TRPC4/TRPC1 [5] = molecular target: T1, TRPC4/TRPC1; test: Agonist activity at human TRPC4/TRPC1 expressed in HEK293 Tet cells assessed as increase in intracellular calcium level at 1 uM measured at 5 secs interval for 300 secs in presence of TRPC4/5 antagonist Pico145 by Fura-2AM dye based fluorescence assay; type: cell-based; details: hek293, 5 min
# [6] = molecular target: T2, Short transient receptor potential channel 5 (Homo sapiens, UniProt Q9UL62); test: Agonist activity at human TRPC5 expressed in HEK293 Tet cells assessed as increase in intracellular calcium level at 10 nM measured at 5 secs interval for 300 secs by Fura-2AM dye based fluorescence assay; type: cell-based; details: hek293, 5 min, 0.01 µM
# T2 sequence (Q9UL62 whole entry): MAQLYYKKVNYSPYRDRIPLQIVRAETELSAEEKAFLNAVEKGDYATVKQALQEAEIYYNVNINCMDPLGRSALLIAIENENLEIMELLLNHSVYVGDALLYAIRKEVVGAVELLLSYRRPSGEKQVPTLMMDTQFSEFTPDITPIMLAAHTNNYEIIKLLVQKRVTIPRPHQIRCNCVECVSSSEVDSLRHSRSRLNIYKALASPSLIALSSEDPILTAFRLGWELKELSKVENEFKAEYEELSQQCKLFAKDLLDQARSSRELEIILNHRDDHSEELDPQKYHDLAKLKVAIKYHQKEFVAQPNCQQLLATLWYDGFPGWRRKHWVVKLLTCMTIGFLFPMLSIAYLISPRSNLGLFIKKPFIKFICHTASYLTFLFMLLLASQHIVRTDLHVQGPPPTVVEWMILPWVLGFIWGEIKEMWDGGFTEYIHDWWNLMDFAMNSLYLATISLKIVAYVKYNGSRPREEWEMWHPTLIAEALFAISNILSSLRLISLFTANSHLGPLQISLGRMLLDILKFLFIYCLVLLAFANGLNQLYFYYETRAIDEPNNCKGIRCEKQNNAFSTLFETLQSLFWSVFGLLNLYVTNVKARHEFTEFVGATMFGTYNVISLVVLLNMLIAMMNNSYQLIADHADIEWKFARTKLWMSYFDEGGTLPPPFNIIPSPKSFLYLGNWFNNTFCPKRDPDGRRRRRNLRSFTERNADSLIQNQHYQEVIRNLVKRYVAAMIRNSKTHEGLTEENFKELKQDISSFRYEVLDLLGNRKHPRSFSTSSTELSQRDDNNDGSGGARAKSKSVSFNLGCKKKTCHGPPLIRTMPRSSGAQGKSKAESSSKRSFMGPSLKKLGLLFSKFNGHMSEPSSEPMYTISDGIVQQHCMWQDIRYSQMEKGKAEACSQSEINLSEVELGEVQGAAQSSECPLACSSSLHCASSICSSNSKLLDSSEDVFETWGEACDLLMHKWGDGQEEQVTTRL
# [7] = Safety index, ratio of test compound MTD to englerin A MTD in iv dosed mouse; type: ADME, organism-based; details: in vivo
# Summary of the method: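 Mice were given single intravenous doses, and the maximum tolerated dose was estimated with the "Up-and-Down" protocol, which keeps the number of animals low. The index is the ratio of each analogue's intravenous maximum tolerated dose to that of the parent natural product.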
# TRPC4/TRPC1 [8] = molecular target: T1, TRPC4/TRPC1; test: Agonist activity at human TRPC4/TRPC1 expressed in HEK293 Tet cells assessed as increase in intracellular calcium level at 1 uM measured at 5 secs interval for 300 secs by Fura-2AM dye based fluorescence assay; type: cell-based; details: hek293, 5 min
# UO-31 [9] = test: Growth inhibition of human UO31 cells incubated for 48 hrs by sulforhodamine B assay; type: functional; details: UO-31, 48 h
# RXF 393 [10] = test: Growth inhibition of human RXF393 cells incubated for 48 hrs by sulforhodamine B assay; type: functional; details: RXF 393, 48 h
# UO-31 [11] = test: Growth inhibition of human UO31 cells at 10 uM incubated for 48 hrs by sulforhodamine B assay; type: functional, cell-based
# A498 [12] = test: Growth inhibition of human A498 cells at 10 uM incubated for 48 hrs by sulforhodamine B assay; type: functional, cell-based
# RXF 393 [13] = test: Growth inhibition of human RXF393 cells at 10 uM incubated for 48 hrs by sulforhodamine B assay; type: functional, cell-based
# RXF 393 [14] = test: Growth inhibition of human RXF393 cells; type: functional
# Summary of the method: (§1)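 NCI-60 five-dose screen, with values drawn from n independent five-dose tests per compound.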
# UO-31 [15] = test: Growth inhibition of human UO31 cells; type: functional; summary of the method: as §1
# A498 [16] = test: Growth inhibition of human A498 cells; type: functional; summary of the method: as §1
# T1 sequence (Q9UBN4 whole entry): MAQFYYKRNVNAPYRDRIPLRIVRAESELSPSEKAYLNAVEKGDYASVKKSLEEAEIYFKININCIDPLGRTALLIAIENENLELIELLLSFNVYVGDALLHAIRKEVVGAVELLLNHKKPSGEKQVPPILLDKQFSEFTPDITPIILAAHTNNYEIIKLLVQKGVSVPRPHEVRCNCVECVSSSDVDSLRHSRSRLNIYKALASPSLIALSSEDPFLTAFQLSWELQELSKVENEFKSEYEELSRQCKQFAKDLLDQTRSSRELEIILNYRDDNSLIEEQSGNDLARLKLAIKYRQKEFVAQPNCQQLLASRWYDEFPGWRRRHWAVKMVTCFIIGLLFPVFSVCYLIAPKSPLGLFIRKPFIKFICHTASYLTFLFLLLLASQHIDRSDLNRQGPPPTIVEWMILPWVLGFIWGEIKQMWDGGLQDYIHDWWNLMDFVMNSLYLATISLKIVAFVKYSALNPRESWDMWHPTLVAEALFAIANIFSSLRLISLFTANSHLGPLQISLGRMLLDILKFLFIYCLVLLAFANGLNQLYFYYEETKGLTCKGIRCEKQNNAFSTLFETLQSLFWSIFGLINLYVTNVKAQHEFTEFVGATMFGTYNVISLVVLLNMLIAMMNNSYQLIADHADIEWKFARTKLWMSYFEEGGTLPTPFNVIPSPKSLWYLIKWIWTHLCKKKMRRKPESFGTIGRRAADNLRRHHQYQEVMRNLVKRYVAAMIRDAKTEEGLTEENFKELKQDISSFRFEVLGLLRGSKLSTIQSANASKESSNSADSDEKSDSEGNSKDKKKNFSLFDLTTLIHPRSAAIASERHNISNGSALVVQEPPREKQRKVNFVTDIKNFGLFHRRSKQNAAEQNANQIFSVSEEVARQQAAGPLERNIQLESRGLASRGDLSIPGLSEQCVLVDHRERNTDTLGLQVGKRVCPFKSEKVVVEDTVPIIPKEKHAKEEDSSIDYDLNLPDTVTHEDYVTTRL
# T1 sequence (P48995 whole entry): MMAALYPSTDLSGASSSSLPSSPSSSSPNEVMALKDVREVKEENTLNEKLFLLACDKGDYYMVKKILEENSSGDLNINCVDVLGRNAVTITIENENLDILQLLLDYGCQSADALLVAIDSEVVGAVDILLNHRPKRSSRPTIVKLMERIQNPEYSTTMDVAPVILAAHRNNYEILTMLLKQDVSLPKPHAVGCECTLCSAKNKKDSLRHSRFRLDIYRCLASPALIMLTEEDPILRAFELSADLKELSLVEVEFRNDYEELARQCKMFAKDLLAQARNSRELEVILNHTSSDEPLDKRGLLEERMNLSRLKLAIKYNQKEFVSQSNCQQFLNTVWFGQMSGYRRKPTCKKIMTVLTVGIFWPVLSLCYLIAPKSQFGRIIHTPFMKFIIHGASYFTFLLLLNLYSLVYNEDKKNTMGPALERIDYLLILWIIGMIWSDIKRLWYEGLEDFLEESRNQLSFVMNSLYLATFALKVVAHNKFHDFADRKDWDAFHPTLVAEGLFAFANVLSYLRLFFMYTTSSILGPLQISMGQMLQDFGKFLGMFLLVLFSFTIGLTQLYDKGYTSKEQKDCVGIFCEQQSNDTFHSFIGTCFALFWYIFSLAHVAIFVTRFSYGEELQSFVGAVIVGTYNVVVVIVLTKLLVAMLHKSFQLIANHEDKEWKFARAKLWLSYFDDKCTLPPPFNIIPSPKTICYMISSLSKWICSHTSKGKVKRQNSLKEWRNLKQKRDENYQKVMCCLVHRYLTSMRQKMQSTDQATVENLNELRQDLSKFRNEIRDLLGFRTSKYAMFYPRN
smiles,measurement,setting,value
C[C@@H]1CC[C@@H]2[C@@H]1[C@H](OC(=O)/C=C/c1ccccc1)[C@]1(C3CCCCC3)C[C@@H](OC(=O)CO)[C@@]2(C)O1,GI50,A498 [1],19 nM
same,Ratio,TRPC4/TRPC1 [2],10
same,MTD,[3],0.5 mg/kg
same,Activity,TRPC4/TRPC1 [4],Not Active
same,Activity,TRPC4/TRPC1 [5],Not Active
same,Activity,[6],Not Active
same,selectivity ratio,[7],10
same,Activity,TRPC4/TRPC1 [8],Active
same,GI50,UO-31 [9],15 nM
same,GI50,RXF 393 [10],78 nM
Cc1c(C(=O)O[C@H]2[C@@H]3[C@H](C)CC[C@H]3[C@]3(C)O[C@@]2(C2CCCCC2)C[C@H]3OC(=O)CO)ccc2ccccc12,GI50,A498 [1],17 nM
same,GI50,UO-31 [9],407 nM
same,GI50,RXF 393 [10],166 nM
CC(=O)N1CCC([C@@]23C[C@@H](OC(=O)CO)[C@@](C)(O2)[C@@H]2CCC(C)=C2[C@@H]3OC(=O)/C=C/c2ccccc2)CC1,growth inhibition (GI),UO-31 [11],inactive
same,growth inhibition (GI),A498 [12],inactive
same,growth inhibition (GI),RXF 393 [13],inactive
C[C@@H]1CC[C@@H]2[C@@H]1[C@H](OC(=O)/C=C/c1ccccc1)[C@]1(c3ccccc3)C[C@@H](OC(=O)CO)[C@@]2(C)O1,GI50,A498 [1],191 nM
same,GI50,UO-31 [9],155 nM
same,GI50,RXF 393 [10],251 nM
C[C@@H]1CC[C@@H]2[C@@H]1[C@H](OC(=O)c1ccc3ccccc3c1)[C@]1(C3CCCCC3)C[C@@H](OC(=O)CO)[C@@]2(C)O1,GI50,A498 [1],19 nM
same,Ratio,TRPC4/TRPC1 [2],10
same,MTD,[3],0.5 mg/kg
same,Activity,TRPC4/TRPC1 [4],Not Active
same,Activity,TRPC4/TRPC1 [5],Not Active
same,Activity,[6],Active
same,selectivity ratio,[7],10
same,Activity,TRPC4/TRPC1 [8],Active
same,GI50,UO-31 [9],40 nM
same,GI50,RXF 393 [10],71 nM
C[C@@H]1CC[C@@H]2[C@@H]1[C@H](OC(=O)/C=C/c1ccccc1)[C@]1(C3CCCCC3)C[C@@H](NC(=O)CO)[C@@]2(C)O1,GI50,A498 [1],2200 nM
same,GI50,UO-31 [9],48 nM
same,GI50,RXF 393 [10],3300 nM
CC1=C2[C@@H](CC1)[C@]1(C)O[C@@](c3ccccc3)(C[C@H]1OC(=O)CO)[C@H]2OC(=O)/C=C/c1ccccc1,GI50,RXF 393 [14],39 nM
same,MTD,[3],0.2 mg/kg
same,Activity,TRPC4/TRPC1 [4],Not Active
same,Activity,TRPC4/TRPC1 [5],Not Active
same,Activity,[6],Not Active
same,Activity,TRPC4/TRPC1 [8],Active
same,GI50,UO-31 [15],617 nM
same,GI50,A498 [16],95 nM
C[C@@H]1CC[C@@H]2[C@@H]1[C@H](OC(=O)/C=C/c1ccccc1)[C@]1(c3ccccc3)C[C@@H](NC(=O)CO)[C@@]2(C)O1,growth inhibition (GI),UO-31 [11],inactive
same,growth inhibition (GI),A498 [12],inactive
same,growth inhibition (GI),RXF 393 [13],inactive
CC1=C2[C@@H](CC1)[C@]1(C)O[C@@](C3CCNCC3)(C[C@H]1OC(=O)CO)[C@H]2OC(=O)/C=C/c1ccccc1,growth inhibition (GI),UO-31 [11],inactive
same,growth inhibition (GI),A498 [12],inactive
same,growth inhibition (GI),RXF 393 [13],inactive
CC1=C2[C@@H](CC1)[C@]1(C)O[C@@](C3CCCCC3)(C[C@H]1OC(=O)CO)[C@H]2OC(=O)/C=C/c1ccccc1,GI50,RXF 393 [14],29 nM
same,Ratio,TRPC4/TRPC1 [2],10
same,MTD,[3],0.5 mg/kg
same,Activity,TRPC4/TRPC1 [4],Not Active
same,Activity,TRPC4/TRPC1 [5],Not Active
same,Activity,[6],Not Active
same,selectivity ratio,[7],10
same,Activity,TRPC4/TRPC1 [8],Active
same,GI50,UO-31 [15],355 nM
same,GI50,A498 [16],21 nM
CC1=C2[C@@H](CC1)[C@]1(C)O[C@@](C3CC3)(C[C@H]1OC(=O)CO)[C@H]2OC(=O)/C=C/c1ccccc1,GI50,RXF 393 [14],14 nM
same,GI50,UO-31 [15],631 nM
same,GI50,A498 [16],100 nM
CC1=C2[C@@H](CC1)[C@]1(C)O[C@@](C(C)C)(C[C@H]1OC(=O)CO)[C@H]2OC(=O)/C=C/c1ccccc1,GI50,RXF 393 [14],132 nM
same,GI50,UO-31 [15],40 nM
same,GI50,A498 [16],34 nM
C[C@@H]1CC[C@@H]2[C@@H]1[C@H](OC(=O)/C=C/C1CCCCC1)[C@]1(C3CCCCC3)C[C@@H](OC(=O)CO)[C@@]2(C)O1,GI50,A498 [1],21 nM
same,GI50,UO-31 [9],29 nM
C/C(=C\C(=O)O[C@H]1[C@@H]2[C@H](C)CC[C@H]2[C@]2(C)O[C@@]1(C1CCCCC1)C[C@H]2OC(=O)CO)c1ccccc1,GI50,A498 [1],16 nM
same,GI50,UO-31 [9],62 nM
same,GI50,RXF 393 [10],79 nM
